Active and inactive are the calls of the source. The rule behind the calls is not given here.
tested on: MCF7; assay: Cytotoxicity against human MCF7 cells after 72 hrs by MTT assay; format: functional; details: MCF7, 72 h
How it was run: (§1)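 Cells were seeded at 2 × 10^4 cells/mL and attached overnight at 37 °C, 5% CO2. They were then exposed for 72 h to compounds from aqueous stocks (working solutions 10^-3–10^-6 mol dm^-3). MTT was added for 4 h at 37 °C, formazan dissolved in DMSO, and absorbance read at 570 nm. GI50 is the mean ± SD of three independent experiments run in triplicate.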

| SMILES | GI50 |
| --- | --- |
| c1cc(-c2sc(-c3ccc(C4=NCCCN4)cc3)c3c2OCCO3)ccc1C1=NCCCN1 | 8.4 µM |
| N=C(NC1CCCC1)c1ccc(-c2sc(-c3ccc(C(=N)NC4CCCC4)cc3)c3c2OCCO3)cc1 | 7.8 µM |

tested on: Calf thymus DNA; assay: Binding affinity to calf thymus DNA assessed as melting temperature at compound over DNA molar ratio of 0.2 at pH 7 by thermal denaturation assay; format: nucleic-acid assay; details: Bos taurus
How it was run: (§2)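 Thermal melting of ds-polynucleotide (ct-DNA or poly A-poly U) alone and with compound at the given r, Na-cacodylate pH 7.0, I = 0.05 mol dm^-3. Absorbance at 260 nm was followed versus temperature, with compound absorbance subtracted and the curve normalized. Tm was taken from the first-derivative maximum or by tangent. ΔTm = Tm(complex) − Tm(free nucleic acid).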

| SMILES | ΔTm |
| --- | --- |
| c1cc(-c2sc(-c3ccc(C4=NCCCN4)cc3)c3c2OCCO3)ccc1C1=NCCCN1 | > 16 °C |
| N=C(NC1CCCC1)c1ccc(-c2sc(-c3ccc(C(=N)NC4CCCC4)cc3)c3c2OCCO3)cc1 | 15.2 °C |

tested on: Calf thymus DNA; assay: Binding affinity to calf thymus DNA assessed as DNA CD band at compound over DNA molar ratio of > 0.3 by circular dichroism titration; format: nucleic-acid assay; details: Bos taurus
How it was run: (§3)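 CD titration of polynucleotide (2.0 × 10^-5 mol dm^-3, as phosphate) with added compound over a range of r = [compound]/[polynucleotide]. Na-cacodylate buffer, pH 7.0, I = 0.05 mol dm^-3, 1 cm quartz cuvette. ct-DNA was sonicated and filtered before use. Changes in the polynucleotide CD band and induced CD bands were followed.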

| SMILES | Activity |
| --- | --- |
| c1cc(-c2sc(-c3ccc(C4=NCCCN4)cc3)c3c2OCCO3)ccc1C1=NCCCN1 | Active |
| N=C(NC1CCCC1)c1ccc(-c2sc(-c3ccc(C(=N)NC4CCCC4)cc3)c3c2OCCO3)cc1 | Active |

tested on: MIA PaCa-2; assay: Cytotoxicity against human MIAPaCa2 cells after 72 hrs by MTT assay; format: functional; details: MIA PaCa-2, 72 h; how it was run: as §1

| SMILES | GI50 |
| --- | --- |
| c1cc(-c2sc(-c3ccc(C4=NCCCN4)cc3)c3c2OCCO3)ccc1C1=NCCCN1 | 64.7 µM |
| N=C(NC1CCCC1)c1ccc(-c2sc(-c3ccc(C(=N)NC4CCCC4)cc3)c3c2OCCO3)cc1 | 10.9 µM |

tested on: Calf thymus DNA; assay: Binding affinity to calf thymus DNA assessed as melting temperature at compound over DNA molar ratio of 0.3 at pH 7 by thermal denaturation assay; format: nucleic-acid assay; details: Bos taurus; how it was run: as §2

| SMILES | ΔTm |
| --- | --- |
| c1cc(-c2sc(-c3ccc(C4=NCCCN4)cc3)c3c2OCCO3)ccc1C1=NCCCN1 | > 16 °C |
| N=C(NC1CCCC1)c1ccc(-c2sc(-c3ccc(C(=N)NC4CCCC4)cc3)c3c2OCCO3)cc1 | > 16 °C |

tested on: Caco-2; assay: Cytotoxicity against human Caco2 cells after 72 hrs by MTT assay; format: functional; details: Caco-2, 72 h; how it was run: as §1

| SMILES | GI50 |
| --- | --- |
| c1cc(-c2sc(-c3ccc(C4=NCCCN4)cc3)c3c2OCCO3)ccc1C1=NCCCN1 | 101 µM |
| N=C(NC1CCCC1)c1ccc(-c2sc(-c3ccc(C(=N)NC4CCCC4)cc3)c3c2OCCO3)cc1 | 41 µM |

tested on: Calf thymus DNA; assay: Binding affinity to calf thymus DNA assessed as melting temperature at compound over DNA molar ratio of 0.1 at pH 7 by thermal denaturation assay; format: nucleic-acid assay; details: Bos taurus; how it was run: as §2

| SMILES | ΔTm |
| --- | --- |
| c1cc(-c2sc(-c3ccc(C4=NCCCN4)cc3)c3c2OCCO3)ccc1C1=NCCCN1 | 11.8 °C |
| N=C(NC1CCCC1)c1ccc(-c2sc(-c3ccc(C(=N)NC4CCCC4)cc3)c3c2OCCO3)cc1 | 12.3 °C |

tested on: Nucleic Acid; assay: Binding affinity to ds-RNA assessed as RNA CD band at compound over RNA molar ratio of < 0.2 by circular dichroism titration; format: nucleic-acid assay; details: not given; how it was run: as §3

| SMILES | Activity |
| --- | --- |
| c1cc(-c2sc(-c3ccc(C4=NCCCN4)cc3)c3c2OCCO3)ccc1C1=NCCCN1 | inactive |
| N=C(NC1CCCC1)c1ccc(-c2sc(-c3ccc(C(=N)NC4CCCC4)cc3)c3c2OCCO3)cc1 | inactive |

tested on: not listed separately; assay: Cytotoxicity against MDCK cells after 72 hrs by MTT assay; format: cell-based, Canis lupus familiaris; details: dog; how it was run: as §1

| SMILES | GI50 at 72 h |
| --- | --- |
| c1cc(-c2sc(-c3ccc(C4=NCCCN4)cc3)c3c2OCCO3)ccc1C1=NCCCN1 | 82 µM |
| N=C(NC1CCCC1)c1ccc(-c2sc(-c3ccc(C(=N)NC4CCCC4)cc3)c3c2OCCO3)cc1 | 50 µM |

tested on: Calf thymus DNA; assay: Binding affinity to calf thymus DNA minor groove assessed as DNA CD band at compound over DNA molar ratio of < 0.2 by circular dichroism titration; format: nucleic-acid assay; details: Bos taurus; how it was run: as §3

| SMILES | Activity |
| --- | --- |
| c1cc(-c2sc(-c3ccc(C4=NCCCN4)cc3)c3c2OCCO3)ccc1C1=NCCCN1 | Active |
| N=C(NC1CCCC1)c1ccc(-c2sc(-c3ccc(C(=N)NC4CCCC4)cc3)c3c2OCCO3)cc1 | Active |

tested on: HeLa; assay: Cytotoxicity against human HeLa cells after 72 hrs by MTT assay; format: functional; details: not given; how it was run: as §1

| SMILES | GI50 |
| --- | --- |
| c1cc(-c2sc(-c3ccc(C4=NCCCN4)cc3)c3c2OCCO3)ccc1C1=NCCCN1 | 97.5 µM |
| N=C(NC1CCCC1)c1ccc(-c2sc(-c3ccc(C(=N)NC4CCCC4)cc3)c3c2OCCO3)cc1 | 26.7 µM |

tested on: HEp-2; assay: Cytotoxicity against human Hep2 cells after 72 hrs by MTT assay; format: functional; details: HEp-2, 72 h; how it was run: as §1

| SMILES | GI50 |
| --- | --- |
| c1cc(-c2sc(-c3ccc(C4=NCCCN4)cc3)c3c2OCCO3)ccc1C1=NCCCN1 | 97.7 µM |
| N=C(NC1CCCC1)c1ccc(-c2sc(-c3ccc(C(=N)NC4CCCC4)cc3)c3c2OCCO3)cc1 | 61.3 µM |

tested on: AGS; assay: Cytotoxicity against human AGS cells after 72 hrs by MTT assay; format: functional; details: not given; how it was run: as §1

| SMILES | GI50 |
| --- | --- |
| c1cc(-c2sc(-c3ccc(C4=NCCCN4)cc3)c3c2OCCO3)ccc1C1=NCCCN1 | 81.7 µM |
| N=C(NC1CCCC1)c1ccc(-c2sc(-c3ccc(C(=N)NC4CCCC4)cc3)c3c2OCCO3)cc1 | 45 µM |

tested on: Calf thymus DNA; assay: Binding affinity to calf thymus DNA assessed as batochromic effect at compound over DNA molar ratio of 0.2 by fluorimetric titration; format: nucleic-acid assay; details: Bos taurus
How it was run: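 Fluorimetric titration of compound (about 1.0 × 10^-6 mol dm^-3) with ct-DNA. Excitation above 360 nm to avoid inner-filter effects. Na-cacodylate buffer, pH 7.0, I = 0.05 mol dm^-3. Emission at the maximum was plotted against c(ct-DNA). Ks and n were obtained by non-linear Scatchard fitting.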

| SMILES | Activity |
| --- | --- |
| c1cc(-c2sc(-c3ccc(C4=NCCCN4)cc3)c3c2OCCO3)ccc1C1=NCCCN1 | Active |
| N=C(NC1CCCC1)c1ccc(-c2sc(-c3ccc(C(=N)NC4CCCC4)cc3)c3c2OCCO3)cc1 | Active |

tested on: Nucleic Acid; assay: Binding affinity to polu A-poly U assessed as melting temperature at compound over DNA molar ratio of 0.3 at pH 7 by thermal denaturation assay; format: nucleic-acid assay; details: not given; how it was run: as §2

| SMILES | ΔTm |
| --- | --- |
| c1cc(-c2sc(-c3ccc(C4=NCCCN4)cc3)c3c2OCCO3)ccc1C1=NCCCN1 | 8.2 °C |
| N=C(NC1CCCC1)c1ccc(-c2sc(-c3ccc(C(=N)NC4CCCC4)cc3)c3c2OCCO3)cc1 | 1.4 °C |

tested on: Calf thymus DNA; assay: Binding affinity to calf thymus DNA assessed as hyperchromic effect at compound over DNA molar ratio of 0.2 by UV-Vis spectra; format: nucleic-acid assay; details: Bos taurus; in the assay text read “hypochromic effect” for “hyperchromic effect”
How it was run: (§4)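 UV-Vis titration of compound (c = 1.97 × 10^-5 mol dm^-3 in the shown example) with ct-DNA. Na-cacodylate buffer, pH 7.0, I = 0.05 mol dm^-3, 1 cm quartz cuvette. Absorbance at the maximum was tracked against c(ct-DNA). Ks and n were obtained by non-linear least-squares Scatchard fitting.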

| SMILES | Activity |
| --- | --- |
| c1cc(-c2sc(-c3ccc(C4=NCCCN4)cc3)c3c2OCCO3)ccc1C1=NCCCN1 | Active |
| N=C(NC1CCCC1)c1ccc(-c2sc(-c3ccc(C(=N)NC4CCCC4)cc3)c3c2OCCO3)cc1 | Active |

tested on: Calf thymus DNA; assay: Binding affinity to calf thymus DNA assessed as batochromic effect at compound over DNA molar ratio of 0.2 by UV-Vis spectra; format: nucleic-acid assay; details: Bos taurus; how it was run: as §4

| SMILES | Activity |
| --- | --- |
| c1cc(-c2sc(-c3ccc(C4=NCCCN4)cc3)c3c2OCCO3)ccc1C1=NCCCN1 | Active |
| N=C(NC1CCCC1)c1ccc(-c2sc(-c3ccc(C(=N)NC4CCCC4)cc3)c3c2OCCO3)cc1 | Active |

tested on: NCI-H358; assay: Cytotoxicity against human NCI-H358 cells after 72 hrs by MTT assay; format: functional; details: NCI-H358, 72 h; how it was run: as §1

| SMILES | GI50 |
| --- | --- |
| c1cc(-c2sc(-c3ccc(C4=NCCCN4)cc3)c3c2OCCO3)ccc1C1=NCCCN1 | 98.7 µM |
| N=C(NC1CCCC1)c1ccc(-c2sc(-c3ccc(C(=N)NC4CCCC4)cc3)c3c2OCCO3)cc1 | 62.2 µM |

From ChEMBL document CHEMBL1667800, “Synthesis, DNA/RNA affinity and antitumour activity of new aromatic diamidines linked by 3,4-ethylenedioxythiophene” (Eur J Med Chem, 2011)
